The target of assay [1] is T1, Ephrin type-A receptor 3 (Homo sapiens) (UniProt P29320).
T1 sequence (whole entry): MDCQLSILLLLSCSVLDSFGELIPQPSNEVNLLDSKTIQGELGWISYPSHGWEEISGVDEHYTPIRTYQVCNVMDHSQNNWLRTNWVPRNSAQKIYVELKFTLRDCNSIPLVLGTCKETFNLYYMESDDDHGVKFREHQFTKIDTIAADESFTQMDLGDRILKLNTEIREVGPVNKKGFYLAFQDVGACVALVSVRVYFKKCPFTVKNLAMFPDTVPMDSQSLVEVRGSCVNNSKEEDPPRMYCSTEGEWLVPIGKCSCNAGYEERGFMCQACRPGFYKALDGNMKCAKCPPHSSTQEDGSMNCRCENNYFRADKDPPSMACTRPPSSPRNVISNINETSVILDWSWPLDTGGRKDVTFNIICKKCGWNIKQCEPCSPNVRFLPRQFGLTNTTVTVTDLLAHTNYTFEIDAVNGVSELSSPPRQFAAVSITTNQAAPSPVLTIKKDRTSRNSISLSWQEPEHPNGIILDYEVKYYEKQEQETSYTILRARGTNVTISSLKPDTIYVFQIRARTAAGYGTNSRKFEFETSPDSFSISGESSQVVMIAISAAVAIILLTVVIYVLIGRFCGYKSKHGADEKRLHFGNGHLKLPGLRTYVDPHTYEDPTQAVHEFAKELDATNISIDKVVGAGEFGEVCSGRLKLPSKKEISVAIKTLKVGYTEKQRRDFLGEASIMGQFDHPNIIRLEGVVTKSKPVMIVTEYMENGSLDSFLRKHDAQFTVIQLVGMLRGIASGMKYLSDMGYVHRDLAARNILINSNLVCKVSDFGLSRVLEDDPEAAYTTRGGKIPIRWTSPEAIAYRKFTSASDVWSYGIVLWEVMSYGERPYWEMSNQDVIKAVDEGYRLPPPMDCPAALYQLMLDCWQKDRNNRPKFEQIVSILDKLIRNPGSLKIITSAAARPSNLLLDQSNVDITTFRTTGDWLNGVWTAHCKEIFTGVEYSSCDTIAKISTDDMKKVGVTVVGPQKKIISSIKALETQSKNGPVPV
Nature of the assay: Inhibition of EPHA3 at 1 uM. The essentials:
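Single-concentration screen using Ambit Bioscience KINOMEscan technology across a panel of 250–400 kinases. Per-kinase inhibition from this screen was summarized as S(90), the fraction of kinases inhibited by more than 90%.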

In assay [2] the target is T2, Tyrosine-protein kinase TXK (Homo sapiens) (UniProt P42681).
T2 sequence (whole entry): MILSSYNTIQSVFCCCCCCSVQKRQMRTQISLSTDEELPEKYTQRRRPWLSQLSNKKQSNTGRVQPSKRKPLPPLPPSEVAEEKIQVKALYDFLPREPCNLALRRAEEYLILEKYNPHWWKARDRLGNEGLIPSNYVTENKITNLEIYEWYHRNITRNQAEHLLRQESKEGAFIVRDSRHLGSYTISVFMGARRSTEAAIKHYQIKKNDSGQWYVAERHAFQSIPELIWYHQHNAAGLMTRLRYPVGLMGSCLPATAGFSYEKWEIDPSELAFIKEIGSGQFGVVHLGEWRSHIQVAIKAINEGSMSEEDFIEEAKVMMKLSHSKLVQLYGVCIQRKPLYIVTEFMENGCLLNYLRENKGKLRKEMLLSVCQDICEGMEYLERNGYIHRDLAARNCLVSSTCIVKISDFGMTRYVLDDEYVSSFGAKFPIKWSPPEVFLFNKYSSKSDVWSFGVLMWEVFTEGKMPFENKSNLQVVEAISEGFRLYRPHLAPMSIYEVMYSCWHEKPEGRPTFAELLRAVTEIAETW
Nature of the assay: Inhibition of TXK at 1 uM.

In assay [3] the target is Insulin-like growth factor 1 receptor (Homo sapiens) (UniProt P08069). Kind of assay: Inhibition of IGF1R at 1 uM. In outline:
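Single-concentration screen on the Ambit KINOMEscan platform, run against a panel of 250–400 kinases. Per-kinase inhibition was also summarized as S(90), the fraction of kinases inhibited by more than 90%.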

For assay [4], the target named is Serine/threonine-protein kinase MARK2 (Homo sapiens) (UniProt Q7KZI7). Nature of the assay: Inhibition of MARK2 at 1 uM. The essentials: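 Kinase-panel screen using KINOMEscan technology, with 250–400 kinases per panel. Each compound was tested at a single concentration, and inhibition of each kinase was recorded. Selectivity was summarised as S(90), the fraction of kinases inhibited by more than 90%.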
Chain of Serine/threonine-protein kinase MARK2 (Homo sapiens) (Q7KZI7 whole entry): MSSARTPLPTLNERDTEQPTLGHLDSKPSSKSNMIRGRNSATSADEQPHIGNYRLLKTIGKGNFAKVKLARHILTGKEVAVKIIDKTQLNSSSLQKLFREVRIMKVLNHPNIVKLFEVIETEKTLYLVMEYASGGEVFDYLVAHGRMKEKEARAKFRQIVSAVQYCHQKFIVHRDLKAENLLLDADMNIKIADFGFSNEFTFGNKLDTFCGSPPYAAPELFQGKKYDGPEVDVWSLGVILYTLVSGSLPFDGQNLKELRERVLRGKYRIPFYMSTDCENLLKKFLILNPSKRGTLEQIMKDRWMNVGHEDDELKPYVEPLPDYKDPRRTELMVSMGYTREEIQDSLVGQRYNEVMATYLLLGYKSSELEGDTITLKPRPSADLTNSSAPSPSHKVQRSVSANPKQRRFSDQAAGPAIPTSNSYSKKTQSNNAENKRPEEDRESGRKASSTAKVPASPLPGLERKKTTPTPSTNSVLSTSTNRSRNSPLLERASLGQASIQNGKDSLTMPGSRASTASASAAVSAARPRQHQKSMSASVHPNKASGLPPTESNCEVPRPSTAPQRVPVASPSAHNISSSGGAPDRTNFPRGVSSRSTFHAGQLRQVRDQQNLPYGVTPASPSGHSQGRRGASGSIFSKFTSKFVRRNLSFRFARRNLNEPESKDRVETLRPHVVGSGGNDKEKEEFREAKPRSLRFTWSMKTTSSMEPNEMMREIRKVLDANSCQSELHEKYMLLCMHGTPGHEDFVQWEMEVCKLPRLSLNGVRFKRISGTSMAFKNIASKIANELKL

In assay [5] the target is T3, Dual specificity protein kinase TTK (Homo sapiens) (UniProt P33981).
T3 sequence (whole entry): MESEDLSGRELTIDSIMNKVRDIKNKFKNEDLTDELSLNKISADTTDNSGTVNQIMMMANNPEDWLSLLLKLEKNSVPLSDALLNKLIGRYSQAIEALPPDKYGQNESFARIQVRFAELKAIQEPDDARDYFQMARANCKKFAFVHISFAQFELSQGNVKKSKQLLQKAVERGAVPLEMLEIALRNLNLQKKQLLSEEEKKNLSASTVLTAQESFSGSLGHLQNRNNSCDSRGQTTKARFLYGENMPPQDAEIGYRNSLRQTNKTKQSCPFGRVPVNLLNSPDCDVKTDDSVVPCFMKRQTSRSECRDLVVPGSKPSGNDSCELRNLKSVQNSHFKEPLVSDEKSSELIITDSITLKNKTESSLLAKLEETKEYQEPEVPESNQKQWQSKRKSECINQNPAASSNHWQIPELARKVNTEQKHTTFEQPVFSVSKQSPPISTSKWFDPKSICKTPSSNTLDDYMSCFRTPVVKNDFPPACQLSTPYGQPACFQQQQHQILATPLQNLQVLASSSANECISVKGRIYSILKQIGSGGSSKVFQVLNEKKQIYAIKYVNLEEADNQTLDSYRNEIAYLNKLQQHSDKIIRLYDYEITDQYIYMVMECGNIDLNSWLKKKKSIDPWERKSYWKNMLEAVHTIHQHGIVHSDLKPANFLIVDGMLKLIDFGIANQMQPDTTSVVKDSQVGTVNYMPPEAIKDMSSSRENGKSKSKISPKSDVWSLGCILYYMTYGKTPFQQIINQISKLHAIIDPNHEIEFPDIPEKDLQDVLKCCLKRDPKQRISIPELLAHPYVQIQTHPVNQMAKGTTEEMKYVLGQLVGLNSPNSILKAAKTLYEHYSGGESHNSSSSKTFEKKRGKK
Kind of assay: Inhibition of TTK at 1 uM.

Chain of Insulin-like growth factor 1 receptor (Homo sapiens) (P08069 31-736 limits assumed): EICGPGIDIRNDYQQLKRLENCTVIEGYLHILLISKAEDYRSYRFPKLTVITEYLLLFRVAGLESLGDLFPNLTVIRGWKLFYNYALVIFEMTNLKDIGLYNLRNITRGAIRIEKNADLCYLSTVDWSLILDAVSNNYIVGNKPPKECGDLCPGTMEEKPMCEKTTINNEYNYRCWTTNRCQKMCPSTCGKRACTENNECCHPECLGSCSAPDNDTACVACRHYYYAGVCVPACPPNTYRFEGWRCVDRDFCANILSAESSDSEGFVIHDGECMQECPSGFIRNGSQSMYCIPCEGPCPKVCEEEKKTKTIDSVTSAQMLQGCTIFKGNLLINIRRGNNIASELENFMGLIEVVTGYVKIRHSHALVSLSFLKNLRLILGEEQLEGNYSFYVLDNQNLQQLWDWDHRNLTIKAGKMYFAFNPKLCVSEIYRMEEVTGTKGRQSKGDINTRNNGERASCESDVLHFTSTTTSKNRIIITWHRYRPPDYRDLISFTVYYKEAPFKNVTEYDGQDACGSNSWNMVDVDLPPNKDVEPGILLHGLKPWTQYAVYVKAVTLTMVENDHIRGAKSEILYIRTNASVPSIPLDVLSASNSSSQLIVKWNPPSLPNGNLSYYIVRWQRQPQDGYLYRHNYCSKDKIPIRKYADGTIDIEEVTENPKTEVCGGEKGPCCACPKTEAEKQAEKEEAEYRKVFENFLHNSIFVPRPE
Chain of Insulin-like growth factor 1 receptor (Homo sapiens) (P08069 741-1367 limits assumed): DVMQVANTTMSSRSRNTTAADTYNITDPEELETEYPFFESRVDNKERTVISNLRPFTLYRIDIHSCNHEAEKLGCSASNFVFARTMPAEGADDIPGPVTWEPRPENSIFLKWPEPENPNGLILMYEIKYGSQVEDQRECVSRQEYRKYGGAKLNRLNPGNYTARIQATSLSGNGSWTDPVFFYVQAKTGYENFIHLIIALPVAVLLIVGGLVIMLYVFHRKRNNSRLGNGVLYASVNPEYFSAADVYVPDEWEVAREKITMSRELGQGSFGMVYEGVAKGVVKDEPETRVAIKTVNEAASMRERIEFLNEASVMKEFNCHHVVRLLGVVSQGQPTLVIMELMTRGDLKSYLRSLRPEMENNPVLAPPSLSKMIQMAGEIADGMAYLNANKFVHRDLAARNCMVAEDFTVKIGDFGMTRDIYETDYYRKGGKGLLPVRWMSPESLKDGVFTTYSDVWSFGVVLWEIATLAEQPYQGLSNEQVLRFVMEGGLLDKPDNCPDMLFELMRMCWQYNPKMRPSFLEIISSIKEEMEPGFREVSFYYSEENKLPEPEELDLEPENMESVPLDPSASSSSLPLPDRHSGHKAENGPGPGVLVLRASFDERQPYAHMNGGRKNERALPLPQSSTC

Consider `O=C(c1ccc(-c2cnc3c(c2)N(Cc2cc(Cl)ccc2C(F)(F)F)CCN3)cc1)N1CCCCC1`, for which the inhibition in assay [1], in assay [2], in assay [3], in assay [4] and in assay [5] was less than 50% each time.
In the case of `CN1CCN(c2ccc(-c3cnc4c(c3)N(Cc3c(F)ccc(F)c3Cl)CCN4)cn2)CC1`, the inhibition in assay [1], in assay [2], in assay [3], in assay [4] and in assay [5] was less than 50% each time.
On to `COC1CCN(C(=O)c2ccc(-c3cnc4c(c3)N(Cc3cc(Cl)ccc3C(F)(F)F)CCN4)cc2)CC1`, for which the inhibition in assay [1], in assay [2], in assay [3], in assay [4] and in assay [5] was less than 50% each time.
On to `O=C(O)c1ccc(-c2cnc3c(c2)N(Cc2cc(Cl)ccc2C(F)(F)F)CCN3)cc1`, for which the inhibition in assay [1] was less than 50%; in assay [2], less than 50%; in assay [3], less than 50%; in assay [4] it was 85%; in assay [5] it was less than 50%.
On to `FC(F)(F)c1ccc(Cl)cc1CN1CCNc2ncc(-c3ccnc(N4CCNCC4)c3)cc21`, for which the inhibition in assay [1], in assay [2], in assay [3], in assay [4] and in assay [5] was less than 50% in each case.
`CN1CCN(c2ccc(-c3cnc4c(c3)N(Cc3cc(Cl)ccc3Cl)CCN4)cn2)CC1`: the inhibition in assay [1], in assay [2], in assay [3], in assay [4] and in assay [5] was less than 50% throughout.
For the molecule `O=C(c1ccc(-c2cnc3c(c2)N(Cc2cc(Cl)ccc2C(F)(F)F)CCN3)cc1)N1CCC(N2CCCC2)CC1`, the inhibition was less than 50% in assay [1]; less than 50% in assay [2]; less than 50% in assay [3]; 72.3% in assay [4]; less than 50% in assay [5].
`CN1CCN(c2ccc(-c3cnc4c(c3)N(Cc3cc(Cl)ccc3C(F)(F)F)CCN4)cn2)CC1`: the inhibition in assay [1], in assay [2], in assay [3], in assay [4] and in assay [5] was less than 50% in each case.
As for `CC(=O)N1CCN(c2cc(-c3cnc4c(c3)N(Cc3cc(Cl)ccc3C(F)(F)F)CCN4)ccn2)CC1`, the inhibition in assay [1] was less than 50%; in assay [2], less than 50%; in assay [3], less than 50%; in assay [4], 66%; in assay [5] it was less than 50%.
`CN1CCN(c2ccc(-c3cnc4c(c3)N(Cc3cc(F)ccc3F)CCN4)cn2)CC1`: the inhibition in assay [1], in assay [2], in assay [3], in assay [4] and in assay [5] was less than 50% throughout.

The record behind these values is ChEMBL document CHEMBL1165965, “Synthesis and structure-activity relationships of 1,2,3,4-tetrahydropyrido[2,3-b]pyrazines as potent and selective inhibitors of the anaplastic lymphoma kinase” (Bioorg Med Chem, 2010).
